Data: ChEMBL document CHEMBL1641569, “Synthetic conjugates of genistein affecting proliferation and mitosis of cancer cells” (Bioorg Med Chem, 2011)
One block for each molecule: values may come before it. Activity calls are given as the source filed them. The rule behind the calls is not given here.

Key:
[1] = test system: HCT-116; assay: Inhibition of mitosis in human HCT116 cells assessed as mitotic index at 20 uM after 24 hrs by fluorescence assay; assay type: functional
How it was run: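 Cells treated 24 h, collected as for cell cycle analysis, cytospun, fixed in cold methanol, stained with 3 µM DAPI; mitotic cells counted among 1000 cells under 40× objective. Mean ± SD from three independent experiments.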

[2] = test system: HCT-116; assay: Cytotoxicity against human HCT116 cells after 72 hrs by MTT assay; assay type: functional, cell-based; conditions: HCT-116, 72 h
[3] = test system: HCT-116; assay: Cell cycle arrest in human HCT116 cells assessed as accumulation at G2/M phase at 5 to 20 uM after 24 hrs by propidium iodide staining-based flow cytometry; assay type: functional
How it was run: (§1)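 Subconfluent cultures exposed continuously to compound; floating and trypsinized adherent cells pooled, PBS-washed, fixed in ice-cold 70% ethanol 30 min, RNase (100 µg/mL) treated, stained with propidium iodide, DNA content measured by flow cytometry to give G1, S, G2/M, apoptotic (sub-G1) and polyploid fractions. Experiments repeated at least twice.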

[4] = test system: HT-29; assay: Cytotoxicity against human HT-29 cells after 72 hrs by SRB assay; assay type: functional, cell-based; conditions: HT-29, 72 h
How it was run: (§2)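 Cells plated at 2 × 10³ per well 24 h before continuous 72 h exposure to a concentration series; fixed with cold 50% TCA 1 h at 4 °C, stained with 0.4% sulforhodamine B in 1% acetic acid 30 min, bound dye extracted in 10 mM Tris base, OD 540 nm. Viability as % of DMSO control; IC50 = concentration reducing viability 50%; triplicates, ≥3 experiments.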

[5] = test system: DU-145; assay: Cytotoxicity against human DU145 cells after 72 hrs by MTT assay; assay type: functional, cell-based; conditions: DU-145, 72 h
How it was run: (§3)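 Cells seeded at 2 × 10³ per well, 24 h later exposed continuously 72 h to varying concentrations; then 0.5 mg/mL MTT in phenol red-free DMEM 3 h at 37 °C, formazan dissolved in 2-propanol/HCl, OD 570 nm. Viability relative to DMSO vehicle; IC50 = concentration reducing viability by 50%; triplicate wells, at least three independent experiments, mean ± SD.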

[6] = test system: LNCaP; assay: Cytotoxicity against human LNCAP cells after 72 hrs by SRB assay; assay type: functional, cell-based; how it was run: as §2
[7] = test system: Caco-2; assay: Cytotoxicity against human Caco2 cells after 72 hrs by MTT assay; assay type: functional, cell-based; conditions: Caco-2, 72 h; how it was run: as §3
[8] = test system: MCF7; assay: Cytotoxicity against human MCF7 cells after 72 hrs by SRB assay; assay type: functional, cell-based; conditions: MCF7, 72 h; how it was run: as §2
[9] = test system: T98G; assay: Cytotoxicity against human T98G cells after 72 hrs by SRB assay; assay type: functional, cell-based; how it was run: as §2
[10] = test system: SK-BR-3; assay: Cytotoxicity against human SKBR3 cells after 72 hrs by SRB assay; assay type: functional, cell-based; conditions: SK-BR-3, 72 h; how it was run: as §2
[11] = test system: PC-3; assay: Cytotoxicity against human PC3 cells after 72 hrs by MTT assay; assay type: functional, cell-based; conditions: PC-3, 72 h; how it was run: as §3
[12] = test system: LoVo; assay: Cytotoxicity against human LoVo cells after 72 hrs by MTT assay; assay type: functional, cell-based; how it was run: as §3
[13] = test system: AGS; assay: Cytotoxicity against human AGS cells after 72 hrs by MTT assay; assay type: functional, cell-based; how it was run: as §3
[14] = test system: A549; assay: Cytotoxicity against human A549 cells after 72 hrs by SRB assay; assay type: functional, cell-based; conditions: A549, 72 h; how it was run: as §2
[15] = test system: HCT-116; assay: Cell cycle arrest in human HCT116 cells assessed as accumulation at G2/M phase after 24 hrs by propidium iodide staining-based flow cytometry; assay type: functional; how it was run: as §1
[16] = test system: HCT-116; assay: Induction of apoptosis in human HCT116 cells assessed as appearance of tetraploid nucleus at 5 to 20 uM after 48 hrs by flow cytometry; assay type: functional, cell-based; how it was run: as §1
[17] = test system: HCT-116; assay: Induction of apoptosis in human HCT116 cells harboring p53 protein assessed as effect on apoptotic index at 20 uM after 72 hrs by DNA laddering assay; assay type: functional
How it was run: (§4)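 Floating and trypsin-detached adherent cells pooled, cytospun, fixed and TUNEL-labelled; apoptotic index scored among 500 nuclei, three experiments. In parallel, DNA extracted (proteinase K/SDS overnight 56 °C, phenol/chloroform, RNase A) and run on 1.8% agarose/ethidium bromide gel in 0.5× TBE for laddering. Controls received 0.2% DMSO; 24, 48, 72 h treatments.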

[18] = test system: DU-145; assay: Cell cycle arrest in human DU145 cells assessed as accumulation at G2/M phase at 20 uM after 24 hrs by propidium iodide staining-based flow cytometry; assay type: functional; how it was run: as §1
[19] = test system: HCT-116; assay: Inhibition of mitosis in human HCT116 cells assessed as appearance of monopolar spindle at 20 uM after 24 hrs by immunofluorescence assay; assay type: functional; set-up: scale not given: the % may be the effect or the level left
How it was run: (§5)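 Cells treated 24 h on chamber slides, fixed in ice-cold methanol, blocked with 1% goat serum, stained with mouse anti-β-tubulin (1:50) then FITC anti-mouse, DAPI counterstained; 100 mitotic cells per treatment scored at 100× oil for spindle type (normal bipolar, bipolar with lagging chromosomes, tri/multipolar, monopolar). Mean ± SD of two experiments.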

[20] = test system: HCT-116; assay: Induction of apoptosis in p53-deficient human HCT116 cells assessed as effect on apoptotic index at 20 uM after 72 hrs by DNA laddering assay; assay type: functional; how it was run: as §4
[21] = test system: HCT-116; assay: Induction of senescence in human HCT116 cells assessed as beta galactosidase activity at 20 uM
[22] = test system: HCT-116; assay: Inhibition of mitosis in human HCT116 cells assessed as appearance of tripolar and multipolar spindle at 20 uM after 24 hrs by immunofluorescence assay; assay type: functional; set-up: scale not given: the % may be the effect or the level left; how it was run: as §5
[23] = test system: HCT-116; assay: Induction of apoptosis in human HCT116 cells assessed as appearance of hypodiploid nucleus at 20 uM after 72 hrs by TUNEL assay; assay type: functional, cell-based; how it was run: as §4
[24] = test system: HCT-116; assay: Induction of apoptosis in human HCT116 cells assessed as effect on apoptotic index at 20 uM after 72 hrs by DNA laddering assay; assay type: functional; how it was run: as §4
[25] = test system: HCT-116; assay: Inhibition of mitosis in human HCT116 cells assessed as appearance of normal bipolar spindle at 20 uM after 24 hrs by immunofluorescence assay; assay type: functional; set-up: scale not given: the % may be the effect or the level left; how it was run: as §5
[26] = test system: HCT-116; assay: Induction of apoptosis in human HCT116 cells assessed as appearance of hypodiploid nucleus at 5 to 20 uM after 48 hrs by flow cytometry; assay type: functional, cell-based; how it was run: as §1
[27] = test system: HCT-116; assay: Cytotoxicity against p53-deficient human HCT116 cells after 72 hrs by MTT assay; assay type: functional, cell-based; conditions: HCT-116, 72 h; how it was run: as §3
[28] = test system: HCT-116; assay: Inhibition of mitosis in human HCT116 cells assessed as appearance of bipolar spindle with large mass of lagging chromosomes at spindle poles at 10 uM after 24 hrs by immunofluorescence assay; assay type: functional; set-up: scale not given: the % may be the effect or the level left; how it was run: as §5
[29] = Inhibition of tubulin polymerization after 1 hr
How it was run: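 Cell-free assay: >97% pure tubulin in G-PEM buffer (80 mM PIPES, 2 mM MgCl2, 0.5 mM EGTA, 1 mM GTP, pH 6.9) plus 5% glycerol, with vehicle, compound (10, 20, 50 µM) or 3 µM paclitaxel, in pre-warmed plate at 37 °C; absorbance at 340 nm read every minute for 1 h. Repeated twice.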

[30] = test system: HCT-116; assay: Inhibition of mitosis in human HCT116 cells assessed as appearance of monopolar spindle at 10 uM after 24 hrs by immunofluorescence assay; assay type: functional; set-up: scale not given: the % may be the effect or the level left; how it was run: as §5
[31] = test system: HCT-116; assay: Inhibition of mitosis in human HCT116 cells assessed as appearance of normal bipolar spindle at 5 uM after 24 hrs by immunofluorescence assay; assay type: functional; set-up: scale not given: the % may be the effect or the level left; how it was run: as §5
[32] = test system: HCT-116; assay: Inhibition of mitosis in human HCT116 cells assessed as appearance of tripolar and multipolar spindle at 10 uM after 24 hrs by immunofluorescence assay; assay type: functional; set-up: scale not given: the % may be the effect or the level left; how it was run: as §5
[33] = test system: HCT-116; assay: Inhibition of mitosis in human HCT116 cells assessed as appearance of bipolar spindle with large mass of lagging chromosomes at spindle poles at 5 uM after 24 hrs by immunofluorescence assay; assay type: functional; set-up: scale not given: the % may be the effect or the level left; how it was run: as §5
[34] = test system: AGS; assay: Cell cycle arrest in human AGS cells assessed as accumulation at G2/M phase at 20 uM after 24 hrs by propidium iodide staining-based flow cytometry; assay type: functional; how it was run: as §1
[35] = test system: HCT-116; assay: Inhibition of mitosis in human HCT116 cells assessed as appearance of tripolar and multipolar spindle at 5 uM after 24 hrs by immunofluorescence assay; assay type: functional; set-up: scale not given: the % may be the effect or the level left; how it was run: as §5
[36] = test system: A549; assay: Cell cycle arrest in human A549 cells assessed as accumulation at G2/M phase at 20 uM after 24 hrs by propidium iodide staining-based flow cytometry; assay type: functional; how it was run: as §1
[37] = test system: HCT-116; assay: Cytotoxicity against human HCT116 cells harboring p53 protein after 72 hrs by MTT assay; assay type: functional, cell-based; conditions: HCT-116, 72 h; how it was run: as §3
[38] = test system: HCT-116; assay: Inhibition of mitosis in human HCT116 cells assessed as appearance of bipolar spindle with large mass of lagging chromosomes at spindle poles at 20 uM after 24 hrs by immunofluorescence assay; assay type: functional; set-up: scale not given: the % may be the effect or the level left; how it was run: as §5
[39] = test system: HCT-116; assay: Inhibition of mitosis in human HCT116 cells assessed as appearance of normal bipolar spindle at 10 uM after 24 hrs by immunofluorescence assay; assay type: functional; set-up: scale not given: the % may be the effect or the level left; how it was run: as §5
[40] = test system: HCT-116; assay: Inhibition of mitosis in human HCT116 cells assessed as appearance of monopolar spindle at 5 uM after 24 hrs by immunofluorescence assay; assay type: functional; set-up: scale not given: the % may be the effect or the level left; how it was run: as §5

SMILES: O=c1c(-c2ccc(O)cc2)coc2cc(OCCCCCO)cc(O)c12
Activity [1]: 3 | IC50 [2]: 6.92 µM | Activity [3]: inactive

SMILES: CCCO[C@H]1C=C[C@@H](OC(C)=O)[C@H](C)O1
IC50 [2]: 550 µM

SMILES: O=c1c(-c2ccc(O)cc2)coc2cc(O)cc(O)c12 [GENISTEIN]
Activity [1]: 1.8 | IC50 [4]: 52.8 µM | IC50 [2]: 34.9 µM | IC50 [5]: 47.3 µM | IC50 [6]: 30.7 µM | IC50 [7]: > 100 µM | IC50 [8]: 62.7 µM | IC50 [9]: 89.4 µM | IC50 [10]: 96.7 µM | IC50 [11]: 65.2 µM | IC50 [12]: 15.9 µM | IC50 [13]: 41.7 µM | IC50 [14]: 43.1 µM

SMILES: CC(=O)O[C@@H]1C=C[C@H](OCCCCCOc2cc(O)c3c(=O)c(-c4ccc(O)cc4)coc3c2)O[C@H]1C
Activity [1]: 3.5 | Activity [15]: Dose-dependent effect | IC50 [2]: 8.08 µM

SMILES: O=c1c(-c2ccc(O)cc2)coc2cc(OCCCO)cc(O)c12
IC50 [2]: 23.9 µM

inhibition [29]: Dose-dependent effect
SMILES: CC(=O)O[C@@H]1C=C[C@H](OCCCOc2cc(O)c3c(=O)c(-c4ccc(O)cc4)coc3c2)O[C@H]1C
Activity [1]: 13.2 | Activity [16]: Active | Activity [17]: 12% | Activity [18]: 46.1% | Activity [19]: 2% | Activity [20]: 15% | Activity [21]: 31% | Activity [22]: 42% | IC50 [4]: 36.1 µM | Activity [23]: Active | Activity [24]: 12% | Activity [15]: Dose-dependent effect | IC50 [2]: 4.76 µM | Activity [25]: 16% | IC50 [5]: 14.5 µM | IC50 [6]: 18 µM | Activity [26]: Active | IC50 [27]: 6.21 µM | Activity [28]: 38% | IC50 [7]: 23.3 µM | Activity [30]: 3% | IC50 [8]: 8.88 µM | Activity [31]: 85% | Activity [32]: 15% | Activity [33]: 14% | IC50 [9]: 16.7 µM | IC50 [10]: 28 µM | Activity [34]: 39.7% | IC50 [11]: 10.7 µM | Activity [35]: 1% | Activity [36]: 31.6% | IC50 [12]: 9.85 µM | IC50 [37]: 4.76 µM | IC50 [13]: 3.05 µM | Activity [38]: 40% | IC50 [14]: 14.7 µM | Activity [39]: 44% | Activity [40]: 0%
